Measured values published in ChEMBL document CHEMBL4819068, “Novel potent bifunctional carboxylesterase inhibitors based on a polyfluoroalkyl-2-imino-1,3-dione scaffold” (Eur J Med Chem, 2021).
Active and inactive are the calls of the source. No cut-off for these calls is given here.

Key:
[1] = target: Cholinesterase (Equus caballus) (UniProt P81908); experiment: Inhibition of equine serum BuChE at 20 uM using […] as substrate preincubated for 10 mins followed by substrate addition by Ellman's method relative to control
Cholinesterase (Equus caballus), sequence (P81908 whole entry): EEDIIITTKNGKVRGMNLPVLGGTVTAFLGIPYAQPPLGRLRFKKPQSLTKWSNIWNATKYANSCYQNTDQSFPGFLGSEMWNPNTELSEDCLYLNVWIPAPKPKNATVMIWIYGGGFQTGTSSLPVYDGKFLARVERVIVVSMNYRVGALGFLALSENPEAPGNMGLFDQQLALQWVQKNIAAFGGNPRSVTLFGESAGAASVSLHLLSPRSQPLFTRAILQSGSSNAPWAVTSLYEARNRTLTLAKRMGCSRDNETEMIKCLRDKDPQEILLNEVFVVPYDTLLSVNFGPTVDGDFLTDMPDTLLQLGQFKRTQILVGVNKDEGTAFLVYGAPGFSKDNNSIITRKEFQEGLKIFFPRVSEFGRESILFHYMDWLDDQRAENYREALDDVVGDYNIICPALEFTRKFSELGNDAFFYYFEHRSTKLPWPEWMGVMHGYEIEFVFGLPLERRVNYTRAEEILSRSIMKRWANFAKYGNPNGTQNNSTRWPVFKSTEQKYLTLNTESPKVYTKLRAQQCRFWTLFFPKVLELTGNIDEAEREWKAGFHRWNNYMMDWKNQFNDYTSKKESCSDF
In short: (§1)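 Single-point screen at 20 μM in 0.1 M K/Na phosphate pH 7.5, 25 °C; 0.02 unit/mL enzyme, 1 mM ATCh (AChE) or BTCh (BChE), 0.33 mM DTNB; 2% DMSO final; 10 min preincubation then substrate; activity relative to inhibitor-free control; three separate experiments.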

Liver carboxylesterase [2] = target: T1, Liver carboxylesterase (Sus scrofa, UniProt Q29550); experiment: Inhibition of porcine liver carboxylesterase at 20 uM using 4-NPA as substrate preincubated for 10 mins followed by substrate addition by spectrophotometric analysis relative to control; format: tissue-based; conditions: pig, probe 4-NPA
T1 sequence (Q29550 whole entry): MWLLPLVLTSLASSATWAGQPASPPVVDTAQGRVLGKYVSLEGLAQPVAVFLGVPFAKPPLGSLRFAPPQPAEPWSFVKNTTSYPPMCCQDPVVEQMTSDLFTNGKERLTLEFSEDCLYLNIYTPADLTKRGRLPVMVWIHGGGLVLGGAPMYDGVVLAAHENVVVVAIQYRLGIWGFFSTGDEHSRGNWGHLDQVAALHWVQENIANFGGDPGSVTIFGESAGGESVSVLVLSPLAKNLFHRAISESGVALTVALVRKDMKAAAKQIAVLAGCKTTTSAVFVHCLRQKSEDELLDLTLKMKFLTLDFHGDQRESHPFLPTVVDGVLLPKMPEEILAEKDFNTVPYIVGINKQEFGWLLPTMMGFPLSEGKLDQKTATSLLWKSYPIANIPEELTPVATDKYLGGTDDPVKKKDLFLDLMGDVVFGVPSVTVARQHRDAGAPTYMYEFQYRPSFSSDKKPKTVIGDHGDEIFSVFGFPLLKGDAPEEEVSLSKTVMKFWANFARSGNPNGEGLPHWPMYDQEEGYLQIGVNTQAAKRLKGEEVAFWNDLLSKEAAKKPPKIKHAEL
In short: (§2)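 Porcine liver CES, 0.02 unit/mL, in 0.1 M K/Na phosphate pH 8.0, 25 °C; compound in DMSO (2% v/v final) preincubated 10 min, then 1 mM 4-nitrophenyl acetate; 4-nitrophenol read at 405 nm, enzyme-free blanks. Screening at 20 μM in three separate experiments; IC50 from eight concentrations between 10^-12 and 10^-4 M, residual activity relative to inhibitor-free control.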

[3] = Antioxidant activity assessed as decrease in ABTS radical cation scavenging activity incubated for 24 hrs by UV-Vis spectrophotometric analysis; format: functional
[4] = Antioxidant activity assessed as trolox equivalent of ABTS radical cation scavenging activity incubated for 24 hrs by UV-Vis spectrophotometric analysis; format: functional
Acetylcholinesterase [5] = target: T2, Acetylcholinesterase (Homo sapiens, UniProt P22303); experiment: Inhibition of human erythrocyte AChE at 20 uM using acetylthiocholine iodide as substrate preincubated for 10 mins followed by substrate addition by Ellman's method relative to control; in short: as §1
T2 sequence (P22303 whole entry): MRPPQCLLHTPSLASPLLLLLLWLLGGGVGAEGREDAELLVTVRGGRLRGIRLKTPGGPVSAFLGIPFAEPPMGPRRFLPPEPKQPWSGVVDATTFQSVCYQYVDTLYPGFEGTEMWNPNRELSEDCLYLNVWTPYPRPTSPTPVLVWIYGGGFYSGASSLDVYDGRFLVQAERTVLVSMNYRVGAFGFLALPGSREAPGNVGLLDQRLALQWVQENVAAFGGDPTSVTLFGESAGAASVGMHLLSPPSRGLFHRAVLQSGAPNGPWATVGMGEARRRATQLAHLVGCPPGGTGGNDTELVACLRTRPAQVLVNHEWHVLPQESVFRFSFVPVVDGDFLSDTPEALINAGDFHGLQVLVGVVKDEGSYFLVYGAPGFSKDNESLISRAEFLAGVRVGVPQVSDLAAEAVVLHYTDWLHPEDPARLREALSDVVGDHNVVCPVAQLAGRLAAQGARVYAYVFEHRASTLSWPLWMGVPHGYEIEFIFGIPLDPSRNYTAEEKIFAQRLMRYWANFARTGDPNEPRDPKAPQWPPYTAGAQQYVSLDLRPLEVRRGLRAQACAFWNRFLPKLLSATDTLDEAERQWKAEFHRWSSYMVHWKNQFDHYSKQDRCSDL

Cholinesterase [6] = target: T3, Cholinesterase (Equus caballus, UniProt P81908); experiment: Inhibition of equine serum BuChE using […] as substrate preincubated for 10 mins followed by substrate addition by Ellman's method
T3 sequence (P81908 whole entry): as the sequence (P81908 whole entry) above

[7] = Cytotoxicity against human FetMSC cells assessed as reduction in cell viability after 72 hrs by MTT assay; format: cell-based
In short: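 Human fetal MSC (bone-marrow fibroblast-like, nonimmortalized; ≤10–15 passages) grown in F12/DMEM with 10% FBS, 3 mM L-glutamine, penicillin/streptomycin. Seeded at 6×10^3 cells/well; after 24 h, medium replaced with compound at 100, 250, 500 μM for 72 h; controls 0.1% DMSO. MTT 0.5 mg/ml for 4 h, formazan dissolved in DMSO, read at 570 nm; control = 100%.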

Liver carboxylesterase 1 = target: T4, Liver carboxylesterase 1 (Homo sapiens, UniProt P23141); experiment: Inhibition of human recombinant CES1 expressed in baculovirus infected BTI insect cells using 4-NPA as substrate by spectrophotometric analysis
T4 sequence (P23141 whole entry): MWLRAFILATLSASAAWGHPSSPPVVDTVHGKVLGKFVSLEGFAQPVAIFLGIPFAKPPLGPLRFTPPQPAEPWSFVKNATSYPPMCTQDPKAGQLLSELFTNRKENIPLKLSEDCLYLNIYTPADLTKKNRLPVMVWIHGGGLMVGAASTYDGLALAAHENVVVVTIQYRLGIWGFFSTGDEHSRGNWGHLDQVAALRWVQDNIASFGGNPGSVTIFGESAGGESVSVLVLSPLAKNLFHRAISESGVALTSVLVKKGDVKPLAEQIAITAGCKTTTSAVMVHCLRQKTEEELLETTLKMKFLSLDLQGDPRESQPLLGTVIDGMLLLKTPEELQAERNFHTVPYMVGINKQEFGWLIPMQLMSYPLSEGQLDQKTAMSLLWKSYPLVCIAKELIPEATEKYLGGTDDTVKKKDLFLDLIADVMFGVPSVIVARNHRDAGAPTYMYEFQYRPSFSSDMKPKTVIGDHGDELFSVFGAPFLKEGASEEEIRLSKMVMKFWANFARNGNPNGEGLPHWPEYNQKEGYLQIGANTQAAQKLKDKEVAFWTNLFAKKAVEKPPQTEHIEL
In short: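 Recombinant hCES1 (baculovirus/BTI insect cells), 0.02 unit/mL, in 0.1 M K/Na phosphate pH 7.4, 25 °C; compound (DMSO, 2% v/v final) preincubated 10 min, then 1 mM 4-nitrophenyl acetate added; 4-nitrophenol release read at 405 nm against enzyme-free blank. IC50 from eight concentrations (10^-12–10^-4 M) relative to inhibitor-free control.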

[8] = Acute toxicity in ip dosed CD-1 mouse observed for 14 days; format: organism-based; conditions: in vivo, time 14 day
In short: (§3)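 CD-1 mice given compound intraperitoneally in 2% (w/v) starch mucilage, three animals per dose group; lethality observed over 14 days; procedure based on OECD recommendations.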

Acetylcholinesterase [9] = target: T2, Acetylcholinesterase; experiment: Inhibition of human erythrocyte AChE using acetylthiocholine iodide as substrate preincubated for 10 mins followed by substrate addition by Ellman's method
Liver carboxylesterase [10] = target: T1, Liver carboxylesterase; experiment: Inhibition of porcine liver carboxylesterase using 4-NPA as substrate preincubated for 10 mins followed by substrate addition by spectrophotometric analysis; format: tissue-based; in short: as §2
Liver carboxylesterase [11] = target: T1, Liver carboxylesterase; experiment: Competitive inhibition of porcine liver carboxylesterase by double reciprocal Lineweaver-Burk plot analysis; format: tissue-based
In short: (§4)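 Porcine liver CES residual activity measured with 3 increasing inhibitor concentrations and 5–6 decreasing 4-nitrophenyl acetate concentrations after 10 min preincubation at 25 °C; parallel inhibitor-free controls. Initial velocities plotted as Lineweaver–Burk double-reciprocal plots to derive mechanism and steady-state inhibition constants; each experiment in triplicate.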

Acetylcholinesterase [12] = target: T2, Acetylcholinesterase; experiment: Non-competitive inhibition of human erythrocyte AChE by double reciprocal Lineweaver-Burk plot analysis
In short: (§5)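 Residual activity measured with 3 increasing inhibitor concentrations and 5–6 decreasing substrate concentrations (ATCh for AChE, BTCh for BChE), DTNB read-out, 0.1 M K/Na phosphate pH 7.5, 25 °C; 10 min enzyme–inhibitor preincubation before substrate; no-inhibitor parallel control; triplicate; mechanism from Lineweaver-Burk plots.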

Liver carboxylesterase [13] = target: T1, Liver carboxylesterase; experiment: Non-competitive inhibition of porcine liver carboxylesterase by double reciprocal Lineweaver-Burk plot analysis; format: tissue-based; conditions: pig; in short: as §4
[14] = target: Cholinesterase (Equus caballus) (UniProt P81908); experiment: Non-competitive inhibition of equine serum BuChE by double reciprocal Lineweaver-Burk plot analysis; in short: as §5
Cholinesterase [15] = target: T3, Cholinesterase; experiment: Competitive inhibition of equine serum BuChE by double reciprocal Lineweaver-Burk plot analysis; in short: as §5
Acetylcholinesterase [16] = target: T2, Acetylcholinesterase; experiment: Competitive inhibition of human erythrocyte AChE by double reciprocal Lineweaver-Burk plot analysis; in short: as §5
[17] = Acute toxicity in CD-1 mouse assessed as effect on mouse death at 600 mg/kg, ip measured after 14 days; format: organism-based; conditions: in vivo, 336 h, time 14 day; in short: as §3

Compound	inhibition [1]	IC50 [3] [µM]	Activity [4]	inhibition (Acetylcholinesterase [5])	IC50 (Cholinesterase [6]) [µM]	IC50 (Liver carboxylesterase 1) [µM]	IC50 (Acetylcholinesterase [9]) [µM]	IC50 (Liver carboxylesterase [10]) [µM]	further results
CCOC(=O)/C(=N\Nc1ccc(C)cc1)C(C)=O	inactive	52.4	0.38	6.8%					inhibition at 20 µM (Liver carboxylesterase [2]): 12.1%
CCOC(=O)/C(=N\Nc1ccc(Br)cc1)C(=O)C(F)(F)F		36.3	0.53		2.02	0.0153	1.36	0.00514	IC50 [7]: > 500 µM; LD50 at 336 h [8]: 300 mg/kg
CCOC(=O)/C(=N\Nc1ccc(F)cc1)C(=O)C(F)(F)F		35.3	0.6		11.3	0.0223	2.67	0.00716	IC50 [7]: > 500 µM
Cc1c(C)c2c(c(C)c1O)CCC(C)(C(=O)O)O2 (stereo unspecified) [TROLOX]		20.4	1						
CCOC(=O)/C(=N\Nc1ccc(C(=O)OCC)cc1)C(=O)C(F)(F)F		193	0.1		19.6		3.79	0.0471	
CCOC(=O)/C(=N\Nc1ccc(C)cc1)C(=O)C(F)F	12.4%	53.3	0.37	18.2%				3.23	
COC(=O)/C(=N\Nc1ccc(C)cc1)C(=O)C(F)F	2.3%	52.6	0.38	5.8%				1.57	IC50 [7]: > 500 µM
CCOC(=O)/C(=N\Nc1ccccc1[N+](=O)[O-])C(=O)C(F)(F)F			0.04		8.06	0.0241	0.759	0.00495	IC50 [7]: > 500 µM; LD50 at 336 h [8]: 300 mg/kg
CC(=O)/C(=N\Nc1ccc(C)cc1)C(=O)C(F)(F)F	13.4%	15.6	1.33	11%				56.6	
Oc1ccccc1O [CATECHOL]		16.4	1.2						
COC(=O)/C(=N\Nc1ccccc1[N+](=O)[O-])C(=O)C(F)(F)F			0.03		45.1	0.102	20.9	0.00765	IC50 [7]: > 500 µM; LD50 at 336 h [8]: 300 mg/kg
COC(=O)/C(=N\Nc1ccccc1)C(=O)C(F)(F)F		26.6	0.78		14.5	0.0115	20.1	0.0555	
CCOC(=O)/C(=N\Nc1ccc(C)cc1)C(=O)C(F)(F)C(F)(F)C(F)(F)F		62.3	0.3	23.6%	42.1			0.102	
COC(=O)/C(=N\Nc1ccc(OC)cc1)C(=O)C(F)(F)C(F)(F)C(F)(F)F	21.2%	50.3	0.4	7.1%		0.111		0.103	
Cc1ccc(N/N=C(\C(=O)c2ccccc2)C(=O)C(F)(F)F)cc1	19.4%	12.8	1.7	9.1%				5.54	
CCOC(=O)/C(=N\Nc1ccc(C)cc1)C(=O)C(F)(F)C(F)(F)F		55.2	0.36	11.5%	31.1	0.0474		0.164	
COC(=O)/C(=N\Nc1ccc(OC)cc1)C(=O)C(F)(F)F		22.5	0.97		49.6	0.0213	30.3	0.0467	
CCOC(=O)/C(=N\Nc1ccc(OC)cc1)C(=O)C(F)(F)F	24.3%	19.3	1			0.00429	4.62	0.0131	
CCOC(=O)/C(=N\Nc1ccccc1C(=O)OCC)C(=O)C(F)(F)F			0.04		0.122		0.481	0.0416	
COC(=O)/C(=N\Nc1ccc(C)cc1)C(=O)C(F)(F)F		21.2	0.98		33	0.0163	28.3	0.0278	Ki (Liver carboxylesterase [11]): 0.014 µM; alphaKi (Acetylcholinesterase [12]): 139 µM; alphaKi (Liver carboxylesterase [13]): 82.2 nM; alphaKi [14]: 72.7 µM; Ki (Cholinesterase [15]): 29.2 µM; Ki (Acetylcholinesterase [16]): 10.1 µM
CCOC(=O)/C(=N\Nc1cccc(C)c1)C(=O)C(F)(F)F		25.4	0.85		38.1	0.00517	30.4	0.00727	IC50 [7]: > 500 µM; LD50 at 336 h [8]: 300 mg/kg
O=C1O[C@H]([C@@H](O)CO)C(O)=C1O [ASCORBIC ACID]		21.6	0.98						
O=[N+]([O-])c1ccc(OP(=O)(O)Oc2ccc([N+](=O)[O-])cc2)cc1	inactive			inactive					
CCOC(=O)/C(=N\Nc1ccccc1)C(=O)C(F)(F)F		26.7	0.8		8.42	0.0061	3.22	0.00614	IC50 [7]: > 500 µM; LD50 at 336 h [8]: 600 mg/kg; Activity [17]: Non-Toxic
CCOC(=O)/C(=N\Nc1ccc(C)cc1)C(=O)C(F)(F)C(F)(F)C(F)(F)C(F)(F)F	4%	66.6	0.26	17.2%				0.0893	
